Tested on: HEK-293T
Experiment: Multiplex assay against HEK293T
Assay type: toxicity, cell-based
Details: human
Summary of the method: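 Imaging took place on a CQ1 microscope at 37°C and 5% CO2 once compound had been added to live cells stained at seeding with Hoechst33342, BioTracker Green Microtubule Cytoskeleton Dye, MitoTracker Red and Annexin V Alexa Fluor 680. CellPathfinder machine-learning gating classed cells as Hoechst high-intensity objects or normal cells, classed normal cells as having healthy, pyknosed or fragmented nuclei, and classed pyknosed cells as mitotic or apoptotic. Tubulin, mitochondrial-mass and membrane-permeability phenotypes are per cents of the healthy-nucleus cells.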

[1] = 12 h, 1 µM, compound concentration 1 uM, replicate 1
[2] = 12 h, 1 µM, compound concentration 1 uM, replicate 2
[3] = 12 h, 10 µM, compound concentration 10 uM, replicate 1
[4] = 12 h, 10 µM, compound concentration 10 uM, replicate 2
[5] = 24 h, 1 µM, compound concentration 1 uM, replicate 1
[6] = 24 h, 1 µM, compound concentration 1 uM, replicate 2
[7] = 24 h, 10 µM, compound concentration 10 uM, replicate 1
[8] = 24 h, 10 µM, compound concentration 10 uM, replicate 2
[9] = 48 h, 1 µM, compound concentration 1 uM, replicate 1
[10] = 48 h, 1 µM, compound concentration 1 uM, replicate 2
[11] = 48 h, 10 µM, compound concentration 10 uM, replicate 1
[12] = 48 h, 10 µM, compound concentration 10 uM, replicate 2

With `COc1cc(OC2CCN(C(C)=O)CC2)ccc1C(=O)N1CCC(N2C(=O)OCc3ccccc32)CC1` the “Population Apoptotic (%)” value [1] was 28%, the “Population Fragmented Nuclei (%)” value [1] was 5% and the “Population Healthy Nuclei (%)” value [1] was 83%. For the same molecule, the “Population Hoechst High Intensity Objects (%)” value [1] was 7%, the “Population Membrane Permeable-Phenotype (%)” value [1] was 0% and the “Population Mitochondria Different-Phenotype (%)” value [1] was 37%. The “Population Mitotic Cells (%)” value [1] was 71%, the “Population Normal (%)” value [1] was 92% and the “Population Pyknosed Nuclei (%)” value [1] was 11%. The “Population Tubulin-Different-Phenotype (%)” value [1] was 26%, the “Total Cell Count” value [1] was 477 and the “Population Apoptotic (%)” value [2] was 48%. For the same molecule, the “Population Healthy Nuclei (%)” value [2] was 76%, the “Population Mitochondria Different-Phenotype (%)” value [2] was 59% and the “Population Mitotic Cells (%)” value [2] was 51%. The “Population Pyknosed Nuclei (%)” value [2] was 18%, the “Population Tubulin-Different-Phenotype (%)” value [2] was 21% and the “Total Cell Count” value [2] was 381. The “Population Apoptotic (%)” value [3] was 40%, the “Population Fragmented Nuclei (%)” value [3] was 9% and the “Population Healthy Nuclei (%)” value [3] was 77%. The “Population Hoechst High Intensity Objects (%)” value [3] was 8%, the “Population Membrane Permeable-Phenotype (%)” value [3] was 0% and the “Population Mitochondria Different-Phenotype (%)” value [3] was 57%. For the same molecule, the “Population Mitotic Cells (%)” value [3] was 60%, the “Population Normal (%)” value [3] was 91% and the “Population Pyknosed Nuclei (%)” value [3] was 13%. The “Population Tubulin-Different-Phenotype (%)” value [3] was 47%, the “Total Cell Count” value [3] was 436 and the “Population Apoptotic (%)” value [4] was 67%. For the same molecule, the “Population Fragmented Nuclei (%)” value [4] was 4%, the “Population Healthy Nuclei (%)” value [4] was 80% and the “Population Hoechst High Intensity Objects (%)” value [4] was 6%. For the same molecule, the “Population Mitochondria Different-Phenotype (%)” value [4] was 77%, the “Population Mitotic Cells (%)” value [4] was 32% and the “Population Normal (%)” value [4] was 93%. The “Population Pyknosed Nuclei (%)” value [4] was 14%, the “Population Tubulin-Different-Phenotype (%)” value [4] was 40% and the “Total Cell Count” value [4] was 316. For the same molecule, the “Population Apoptotic (%)” value [5] was 28%, the “Population Fragmented Nuclei (%)” value [5] was 9% and the “Population Healthy Nuclei (%)” value [5] was 78%. The “Population Hoechst High Intensity Objects (%)” value [5] was 4%, the “Population Membrane Permeable-Phenotype (%)” value [5] was 2% and the “Population Mitochondria Different-Phenotype (%)” value [5] was 25%. The “Population Mitotic Cells (%)” value [5] was 71%, the “Population Normal (%)” value [5] was 95% and the “Population Pyknosed Nuclei (%)” value [5] was 11%. For the same molecule, the “Population Tubulin-Different-Phenotype (%)” value [5] was 17%, the “Total Cell Count” value [5] was 598 and the “Population Apoptotic (%)” value [6] was 48%. For the same molecule, the “Population Fragmented Nuclei (%)” value [6] was 7%, the “Population Healthy Nuclei (%)” value [6] was 80% and the “Population Hoechst High Intensity Objects (%)” value [6] was 6%. For the same molecule, the “Population Membrane Permeable-Phenotype (%)” value [6] was 0%, the “Population Mitochondria Different-Phenotype (%)” value [6] was 40% and the “Population Mitotic Cells (%)” value [6] was 51%. The “Population Normal (%)” value [6] was 93%, the “Population Pyknosed Nuclei (%)” value [6] was 12% and the “Population Tubulin-Different-Phenotype (%)” value [6] was 15%. The “Total Cell Count” value [6] was 491, the “Population Apoptotic (%)” value [7] was 31% and the “Population Fragmented Nuclei (%)” value [7] was 8%. The “Population Healthy Nuclei (%)” value [7] was 78%, the “Population Hoechst High Intensity Objects (%)” value [7] was 3% and the “Population Membrane Permeable-Phenotype (%)” value [7] was 0%. For the same molecule, the “Population Mitochondria Different-Phenotype (%)” value [7] was 44%, the “Population Mitotic Cells (%)” value [7] was 68% and the “Population Normal (%)” value [7] was 96%. For the same molecule, the “Population Pyknosed Nuclei (%)” value [7] was 13%, the “Population Tubulin-Different-Phenotype (%)” value [7] was 36% and the “Total Cell Count” value [7] was 523. For the same molecule, the “Population Apoptotic (%)” value [8] was 49%, the “Population Fragmented Nuclei (%)” value [8] was 7% and the “Population Hoechst High Intensity Objects (%)” value [8] was 4%. The “Population Mitochondria Different-Phenotype (%)” value [8] was 58%, the “Population Mitotic Cells (%)” value [8] was 50% and the “Population Normal (%)” value [8] was 95%. For the same molecule, the “Population Pyknosed Nuclei (%)” value [8] was 14%, the “Population Tubulin-Different-Phenotype (%)” value [8] was 29% and the “Total Cell Count” value [8] was 393. For the same molecule, the “Population Apoptotic (%)” value [9] was 20%, the “Population Fragmented Nuclei (%)” value [9] was 13% and the “Population Healthy Nuclei (%)” value [9] was 78%. The “Population Hoechst High Intensity Objects (%)” value [9] was 3%, the “Population Membrane Permeable-Phenotype (%)” value [9] was 1% and the “Population Mitochondria Different-Phenotype (%)” value [9] was 19%. For the same molecule, the “Population Mitotic Cells (%)” value [9] was 79%, the “Population Normal (%)” value [9] was 96% and the “Population Pyknosed Nuclei (%)” value [9] was 8%. For the same molecule, the “Population Tubulin-Different-Phenotype (%)” value [9] was 13%, the “Total Cell Count” value [9] was 902 and the “Population Apoptotic (%)” value [10] was 33%. The “Population Fragmented Nuclei (%)” value [10] was 11%, the “Population Healthy Nuclei (%)” value [10] was 80% and the “Population Hoechst High Intensity Objects (%)” value [10] was 2%. For the same molecule, the “Population Mitochondria Different-Phenotype (%)” value [10] was 23%, the “Population Mitotic Cells (%)” value [10] was 66% and the “Population Normal (%)” value [10] was 97%. The “Population Pyknosed Nuclei (%)” value [10] was 7%, the “Population Tubulin-Different-Phenotype (%)” value [10] was 12% and the “Total Cell Count” value [10] was 655. The “Population Apoptotic (%)” value [11] was 36%, the “Population Fragmented Nuclei (%)” value [11] was 13% and the “Population Healthy Nuclei (%)” value [11] was 78%. The “Population Hoechst High Intensity Objects (%)” value [11] was 4%, the “Population Membrane Permeable-Phenotype (%)” value [11] was 0% and the “Population Mitochondria Different-Phenotype (%)” value [11] was 30%. For the same molecule, the “Population Mitotic Cells (%)” value [11] was 63%, the “Population Normal (%)” value [11] was 95% and the “Population Pyknosed Nuclei (%)” value [11] was 8%. The “Population Tubulin-Different-Phenotype (%)” value [11] was 21%, the “Total Cell Count” value [11] was 813 and the “Population Fragmented Nuclei (%)” value [12] was 12%. For the same molecule, the “Population Healthy Nuclei (%)” value [12] was 80%, the “Population Hoechst High Intensity Objects (%)” value [12] was 3% and the “Population Mitochondria Different-Phenotype (%)” value [12] was 39%. The “Population Normal (%)” value [12] was 96%, the “Population Pyknosed Nuclei (%)” value [12] was 7% and the “Population Tubulin-Different-Phenotype (%)” value [12] was 16%. For the same molecule, the “Total Cell Count” value [12] was 625.

Source: ChEMBL document CHEMBL5058577, “EUbOPEN Chemogenomics Library 2 (Multiplex)” (2022)
